Screens (PubChem BioAssay)
hERG rescue: hERG (human) protection from proarrhythmic block | CHO-hERG, FluxOR thallium flux, dofetilide IC70 present | activation (rescue from dofetilide block), less the hit threshold, % at 10 µM | 0.51% of 310,000 active | AID 1511;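 active means activation above the mean of controls blocked by dofetilide plus 5 SD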;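 further: thallium influx through hERG after potassium depolarization seen as dye fluorescence rise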
KCNK3 block: human KCNK3 channel inhibition, primary screen. O14649. CHO-KCNK3 thallium flux, FluxOR fluorescence; active compounds read low. B-score at 10 µM. 0.84% of 340,000 active. AID 602410;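 active means B-score under library mean minus 4 SD, starting fluorescence ratio at most library mean plus 5 SD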;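 further: more negative B-score means stronger inhibition of thallium flux through KCNK3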
Target sequence (O14649 whole entry, looked up): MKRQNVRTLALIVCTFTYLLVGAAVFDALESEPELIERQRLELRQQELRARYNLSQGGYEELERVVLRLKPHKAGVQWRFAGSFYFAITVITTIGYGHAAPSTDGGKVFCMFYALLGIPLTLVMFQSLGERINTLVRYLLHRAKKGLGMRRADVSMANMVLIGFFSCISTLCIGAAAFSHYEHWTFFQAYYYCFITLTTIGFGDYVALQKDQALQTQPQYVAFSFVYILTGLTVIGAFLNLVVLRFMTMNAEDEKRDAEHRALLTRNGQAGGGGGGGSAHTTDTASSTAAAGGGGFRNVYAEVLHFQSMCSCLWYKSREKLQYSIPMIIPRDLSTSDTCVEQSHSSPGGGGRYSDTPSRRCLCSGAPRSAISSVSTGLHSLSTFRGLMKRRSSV
KCNK9 inh: blocks the human KCNK9 two-pore domain potassium channel | HEK293 KCNK9, FluxOR thallium flux fluorescence; active compounds read low | B-score at 10 µM | AID 488922 | 1.2% of 310,000 active;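 active means ratio B-score over 3 SD below the library mean, with starting fluorescence within 5 SD of its mean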;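 further: negative B-score means less thallium flux so channel inhibition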
KCNQ1 inh: human KCNQ1 channel inhibition | P51787 | CHO-K1 KCNQ1, FluxOR thallium flux fluorescence; active compounds read high | B-score at 10 µM | 1.3% of 310,000 active;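 active means compounds whose thallium flux B-score, printed positive for inhibition, exceeds three library SD while starting fluorescence stays within three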;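 further: channel opened by potassium depolarization with thallium stimulus after 20 min compound exposure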
Kir21 block: Kir2.1 (mouse) channel inhibition. P35561. HEK293-Kir2.1, FluxOR thallium flux fluorescence; active compounds read low. B-score at 10 µM. 0.85% of 310,000 active;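 active means fluorescence ratio B-score at or below minus 3 SD of library scores, with starting-brightness B-score within 2 SD, cut at about -4.2 in these data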;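 further: channel flux triggered by added potassium and thallium sulfate stimulus; B-score of peak minus minimum fluorescence over baseline after thallium stimulus; more negative B-score means stronger Kir2.1 block with less thallium influx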
KCNQ1 pot: potentiates or activates the human KCNQ1 potassium channel; P51787; CHO-K1 KCNQ1, thallium flux FluxOR fluorescence; active compounds read high; B-score at 10 µM; 0.35% of 310,000 active; AID 2648;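 active means fluorescence ratio B-score, a plate-corrected score, at least three library SD, with initial intensity B-score within 5 SD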
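assay system = KCNQ1-transfected CHO-K1 cells | medium = assay buffer with matched DMSO | probe or stimulus = depolarizing K+/Tl+ stimulus, K2SO4 and Tl2SO4 each 12.5 mM in 5x stock | dosing = single dose | incubation = dye 90 min, compound 20 min, room temperature | detection = kinetic FluxOR fluorescence, 10 s baseline plus 110 s post-stimulus | evaluation = ratio B score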
* hit, by the source's call; i = inactive; · = not tested or not shown. A selection: hits, their analogues and other compounds. The true share with any hit is near 3.7%.

SMILES | hERG rescue | KCNK3 block | KCNK9 inh | KCNQ1 inh | Kir21 block | KCNQ1 pot
CCCCOc1ccc(-c2nc(/C=N/c3nccs3)c(O)o2)cc1 | 1.3 | i | i | i | 0.66 | i
COc1ccc(-c2noc(CCC(=O)NCCCN3CCC(Cc4ccccc4)CC3)n2)cc1 | -10.0 | i | i | i | -4.62* | i
COc1ccc(OCC(=O)Nc2cc(NC(=O)COc3ccc(OC)cc3)cc(C(=O)O)c2)cc1 | -3.7 | i | i | i | 1.09 | i
COc1cnn(-c2ccccc2)c(=O)c1SCc1ccc(Cl)cc1Cl | -6.9 | i | i | i | -0.22 | i
COC(=O)c1ccc(C2C(C#N)=C(N)Oc3cc(N)ccc32)cc1 (stereo unspecified) | -2.7 | i | i | i | -0.28 | i
COc1ccccc1C(=O)Nc1ccccc1N1CCCCC1 | -14.2 | i | i | i | -1.27 | i
CC1=C(C(=O)Nc2ccccc2)C(c2ccco2)NC(=S)N1 (stereo unspecified) | -5.9 | i | i | i | -0.73 | i
COc1ccc(Cn2nnc3c(=O)[nH]c(C4CCN(S(=O)(=O)c5ccc(C)cc5)CC4)nc32)cc1 | -5.0 | i | i | i | 0.16 | i
Nc1nc(SCc2ccccc2)c2ncn(CCO)c2n1 | · | i | · | · | · | ·
CCOC(=O)C1CCN(c2cc3c(cc2NC(=O)c2ccc(OC)c(OC)c2)n(C)c(=O)n3C)CC1 | -7.0 | i | -6.82* | i | 2.28 | i
O=C(NNc1c2ccccc2nc2ccccc12)c1ccccc1Cl | -3.1 | i | i | i | -0.98 | 9*
O=C1NC(=S)SC1=C1CCCCCC1 | 27.4* | i | i | i | -0.38 | 63*
Cc1ccc(C)c(OCc2n[nH]c(=S)o2)c1 | -11.4 | i | i | i | 0.11 | i
COc1ccc(/C=C2/SC(c3ccc(C)cc3)=NC2=O)cc1OC | -5.7 | i | i | i | -1.05 | i
O=P(Cc1cc(Br)cc(Br)c1OCCO)(c1ccccc1)c1ccccc1 | -10.1 | i | -6.75* | i | -1.19 | i
N#Cc1c(Cl)nc(N/N=C/c2ccccc2)c(Cl)c1Cl | -14.4 | i | i | i | -1.3 | i
CN(C)Cc1ccccc1C(O)(c1ccccc1)c1ccccc1 | -6.2 | i | i | i | -4.74* | i
O=C(O)c1ccccc1N/N=C/C1=C(N2CCOCC2)C(=C\c2ccccc2)/CC1 | -22.5 | i | i | 9* | 0.1 | i
Cc1ccccc1NC(=S)NC(=O)c1cc(-c2ccccc2)nc2ccccc12 | 3.4 | i | i | i | 0.72 | 19*
COc1cccc(-n2ccnc2SCC(=O)Nc2ccccc2)c1 | -8.3 | i | i | i | -4.86* | i
CCOC(=O)C1CCN(C(=O)c2cccnc2)CC1 | 0.4 | i | i | i | 0.55 | i
COc1ccc(CN2C(=O)c3ccccc3C2=O)cc1 | -9.3 | i | i | i | 1.64 | i
N=c1c2c(-c3ccccc3)c(-c3ccccc3)n(Cc3ccco3)c2ncn1CCCn1ccnc1 | -15.7 | i | i | i | -7.65* | i
O=C(C1=C[C@@H](c2ccc(Br)cc2)C[C@@H](OCCCCO)O1)N1CCN(Cc2ccc3c(c2)OCO3)CC1 | -11.4 | i | i | i | 0.03 | i
Cc1ccc(CNC(=O)c2cn(C)c(=O)c3c2c2ccccc2n3C)o1 | -9.0 | i | i | i | 0.03 | i
SMILES | hERG rescue | KCNK3 block | KCNK9 inh | KCNQ1 inh | Kir21 block | KCNQ1 pot
O=C(O)CCC(=O)Nc1cccc(-c2csc(-c3ccccc3)n2)c1 | -6.2 | i | i | i | 1.99 | i
C=CCNCCOCCOc1ccc(Cl)cc1C(C)(C)C | -9.6 | i | i | i | -10.9* | i
C=CCNCC(=O)N1N=C(c2ccc3ccccc3c2)CC1c1ccc(OC)cc1 (stereo unspecified) | -27.8 | i | i | i | -4.32* | i
COc1cc(Cl)c(C)cc1NC(=O)CSc1sc2c(O)cc(=O)[nH]c2c1C#N | 4.7* | i | i | i | 0.95 | i
CCn1c(=N)c(S(=O)(=O)c2ccc(C)cc2)cc2c(=O)n3ccccc3nc21 | -2.4 | · | i | i | -1.33 | i
COc1ccc(NC(=O)c2ccccc2N2C(=O)C3C4C=CC(C5CC45)C3C2=O)c(OC)c1 (stereo unspecified) | -8.1 | i | i | i | 0.03 | i
Cc1ccc(-c2noc(CCC(=O)NCCN3CCc4ccccc4C3)n2)cc1 | -1.5 | i | i | i | -8.79* | i
CC(C)CC(=O)NC(=S)Nc1nc(-c2ccccc2)cs1 | -0.1 | i | i | i | 0.23 | 9*
COc1ccccc1CNCc1cc(Br)ccc1OC | -1.8 | i | i | i | -6.05* | i
Nc1nc(SCC(=O)N2CCCCC2)[nH]c(=O)c1NC(=O)c1ccccc1F | -9.1 | i | i | i | -0.98 | i
Cc1ccc(NS(=O)(=O)c2c(C(=O)N3CCCC3)c(C)n(C)c2C)cc1 | -4.5 | i | i | i | 2.01 | i
COc1cc(/C=C(\C#N)C(=O)c2c[nH]c3ccccc23)cc(OC)c1O | -12.7 | i | i | 7* | -1.05 | i
c1nc(C2CCCCC2)cc2cc3c(cc12)OCO3 | · | i | · | · | · | ·
CCC1CCC2(CC1)NC(CO)(CO)CO2 (stereo unspecified) | -10.0 | i | i | i | -0.56 | 8*
COC(=O)CCN(C(=O)c1ccc([N+](=O)[O-])cc1)c1ccccn1 | -9.5 | i | i | 11* | 1.64 | i
Cc1cccc(C(=O)NNC(=O)c2ccc(NS(=O)(=O)c3cccs3)cc2)c1C | · | i | · | · | · | ·
CCCc1cc(=O)n2[nH]cc(-c3ccc(Cl)cc3)c2n1 | 2.6 | i | i | i | -0.18 | 10*
O=C(CCC(=O)Nc1ccccc1)N/N=C/c1ccc2c(c1)OCO2 | -8.2 | i | i | i | 1.63 | i
Cc1ccc(C(=O)Nc2ccc3c(c2)OCO3)cc1S(=O)(=O)N1CCCC1 | -4.3 | i | i | i | -0.53 | i
C=CCN(C(=O)Cn1nc(C)n2c(cc3cc(C)ccc32)c1=O)c1ccccc1 | -8.8 | i | i | i | -0.95 | i
O=C1C(=O)N(CCN2CCOCC2)C(c2cccnc2)/C1=C(/O)c1ccc(Cl)cc1 (stereo unspecified) | 5.5* | i | i | i | 1.04 | i
COc1ccc([N+](=O)[O-])cc1NC(=O)CSCc1cc(C)cc(C)c1 | -2.5 | i | i | i | -8.74* | i
COc1cccc(C(=O)Nc2nc(-c3ccccc3)c(-c3ccccc3)o2)c1 | -6.8 | i | i | i | 3.72 | 9*
Cc1ccc(CSCCNS(=O)(=O)c2ccc([N+](=O)[O-])cc2)cc1 | -6.3 | i | i | i | -4.37* | i
C=C(C)CC1(NC(C)c2ccccc2)CCCCC1 (stereo unspecified) | -12.2 | i | i | i | -4.91* | i
Cc1ccc(NC(=O)C(C)N2CCN(C)CC2)cc1S(=O)(=O)N1CCOCC1 (stereo unspecified) | · | i | · | · | · | ·
